# Results reported in ChEMBL document CHEMBL1148350, “Synthesis, biological activity, and three-dimensional quantitative structure-activity relationship model for a series of benzo[c]quinolizin-3-ones, nonsteroidal inhibitors of human steroid 5alpha-reductase 1” (J Med Chem, 2004).
# Key:
# [1] = target: T1, 3-oxo-5-alpha-steroid 4-dehydrogenase 1 (Homo sapiens, UniProt P18405); experiment: Log of inhibitory concentration against human recombinant steroid 5-alpha-reductase type I in stably transfected chinese hamster ovary (CHO) 1827 cells using [3H]testosterone.
# T1 sequence (P18405 whole entry): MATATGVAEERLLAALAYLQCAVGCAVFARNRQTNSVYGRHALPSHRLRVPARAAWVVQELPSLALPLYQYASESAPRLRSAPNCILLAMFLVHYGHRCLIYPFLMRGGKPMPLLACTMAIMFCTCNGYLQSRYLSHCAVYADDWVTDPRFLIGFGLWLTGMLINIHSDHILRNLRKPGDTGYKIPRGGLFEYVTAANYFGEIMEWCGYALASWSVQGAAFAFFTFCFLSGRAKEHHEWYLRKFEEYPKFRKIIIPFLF
# Method in brief: (§1)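 Intact stably transfected CHO 1827 cells expressing human recombinant 5αR-1 were incubated 30 min with [3H]-testosterone at its Km (2 μM) plus inhibitor over 10^-9–10^-5 M. IC50 was obtained by four-parameter logistic fit. Finasteride served as reference inhibitor across repeated assays.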
# [2] = Partition coefficient (logP); format: physicochemical; conditions: octanol/water
# [3] = target: T1, 3-oxo-5-alpha-steroid 4-dehydrogenase 1; experiment: Inhibitory concentration against human recombinant steroid 5-alpha-reductase type I in stably transfected chinese hamster ovary (CHO) 1827 cells using [3H]testosterone.; method in brief: as §1
# [4] = target: T2, 3-oxo-5-alpha-steroid 4-dehydrogenase 2 (Homo sapiens, UniProt P31213); experiment: Inhibitory concentration against human recombinant steroid 5-alpha-reductase type 2 in stably transfected chinese hamster ovary 1827 cells using [3H]testosterone
# T2 sequence (P31213 whole entry): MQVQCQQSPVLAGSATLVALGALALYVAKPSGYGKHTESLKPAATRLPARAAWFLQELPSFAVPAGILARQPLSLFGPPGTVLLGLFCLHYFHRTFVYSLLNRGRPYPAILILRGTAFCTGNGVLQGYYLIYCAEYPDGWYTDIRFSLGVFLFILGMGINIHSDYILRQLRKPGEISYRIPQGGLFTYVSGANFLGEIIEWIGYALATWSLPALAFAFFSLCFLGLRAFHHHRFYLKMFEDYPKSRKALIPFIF
# Method in brief: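 Intact stably transfected CHO 1827 cells incubated 30 min with [3H]testosterone at its Km concentration plus inhibitor over 10^-9–10^-5 M. IC50 fitted by four-parameter logistic equation. Finasteride run as reference inhibitor to check interassay reproducibility.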
SMILES,IC50 [1],logP [2],IC50 [3],IC50 [4]
COC(=O)c1cccc(OC(=O)c2ccc3c(c2)CCC2=C(C)C(=O)CCN23)c1,955 nM,4.86,965 nM,
CC1=C2CCc3cc(OCc4cc(C(F)(F)F)ccc4C(F)(F)F)ccc3N2CCC1=O,389 nM,6.41,393 nM,
C=Cc1ccc2c(c1)CCC1=C(C)C(=O)CCN12,21.4 nM,3.57,21.6 nM,
CC1=C2CCc3cc(OCc4ccc(Cl)cc4)ccc3N2CCC1=O,93.3 nM,5.35,92.9 nM,
CC1=C2CCc3cc(Br)ccc3N2CCC1=O,8.13 nM,3.88,8.1 nM,
CC1=C2CCc3cc(C#Cc4ccccc4)ccc3N2CCC1=O,8.71 nM,5.49,8.75 nM,
COc1ccc2c(c1)CCC1=C(C)C(=O)CCN12,182 nM,2.87,178 nM,
Cc1ccc2c(c1)CCC1=CC(=O)CCN12,,2.83,,
CC1=C2CCc3cc(-c4cccnc4)ccc3N2CCC1=O,170 nM,3.35,170 nM,
CC1=C2CCc3cc(C(=O)Oc4ccccc4)ccc3N2CCC1=O,933 nM,4.64,942 nM,
CC1=C2CCc3cc(C)ccc3N2CCC1=O,,3.35,,
CCOC(=O)c1ccc2c(c1)CCC1=C(C)C(=O)CCN12,219 nM,3.66,221 nM,
COC(=O)c1ccc2c(c1)CCC1=C(C)C(=O)CCN12,117 nM,3.13,117 nM,
CC1=C2CCc3cc(C(=O)OCc4ccccc4)ccc3N2CCC1=O,97.7 nM,4.96,96.8 nM,
CC1=C2CCc3cc(Cl)ccc3N2CCC1=O,5.62 nM,3.73,5.8 nM,
CC1=C2CCc3ccccc3N2CCC1=O,,2.85,,
CC1=C2CCc3cc(OCc4ccc(C(F)(F)F)cc4C(F)(F)F)ccc3N2CCC1=O,148 nM,6.41,149 nM,
CC1=C2CCc3cc(OCc4ccccc4)ccc3N2CCC1=O,112 nM,4.64,111 nM,

SMILES,IC50 [1],logP [2],IC50 [3],IC50 [4]
CC1=C2CCc3cc(-c4ccco4)ccc3N2CCC1=O,132 nM,4.12,133 nM,
CC1=C2CCc3cc(C(=O)Oc4ccc(C(C)(C)C)cc4)ccc3N2CCC1=O,562 nM,6.47,560 nM,
CC1=C2CCc3cc(OCc4cccc(Cl)c4)ccc3N2CCC1=O,93.3 nM,5.35,93 nM,
CC1=C2CCc3cc(OCc4ccc(C(F)(F)F)cc4)ccc3N2CCC1=O,83.2 nM,5.52,83.7 nM,
CC1=C2CCc3cc(/C=C/c4ccccc4)ccc3N2CCC1=O,380 nM,5.54,380 nM,
CC1=C2CCc3cc(/C=C\c4ccccc4)ccc3N2CCC1=O,14.1 nM,5.54,14.2 nM,
CC1=C2CCc3cc(-c4ccccc4)ccc3N2CCC1=O,129 nM,4.74,128 nM,
CC1=C2CCc3cc(C(=O)OC(C)C)ccc3N2CCC1=O,724 nM,3.97,731 nM,
CCc1ccc2c(c1)CCC1=C(C)C(=O)CCN12,14.1 nM,3.88,14 nM,
CC1=C2CCc3cc(C(=O)Oc4ccc(C)cc4)ccc3N2CCC1=O,1050 nM,4.05,1050 nM,
COC(=O)c1ccc(OC(=O)c2ccc3c(c2)CCC2=C(C)C(=O)CCN23)cc1,120 nM,4.86,121 nM,
O=C1C=C2CCc3cc(Cl)ccc3N2CC1,,3.22,,
CC1=C2CCc3cc(-c4cccs4)ccc3N2CCC1=O,79.4 nM,4.62,79 nM,
CC1=C2CCc3cc(C(=O)OC(C)(C)C)ccc3N2CCC1=O,1000 nM,4.37,1000 nM,
CC1=C2CCc3cc(OCc4ccccc4Cl)ccc3N2CCC1=O,195 nM,5.35,194 nM,
O=C1C=C2CCc3ccccc3N2CC1,,2.33,,
CC(C)(C)NC(=O)[C@H]1CC[C@H]2[C@@H]3CC[C@H]4NC(=O)C=C[C@]4(C)[C@H]3CC[C@]12C [FINASTERIDE],,,,21 nM
